Source: PubChem
SENP1 inh: inhibitors of human SENP1 SUMO protease catalytic domain | 360,000 tested, 0.21% active | recombinant SENP1 catalytic domain, CyPet-SUMO1-YPet FRET cleavage | inhibition, % at 10 µM | AID 624204 | Q9P0U3;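 active = inhibition at least 30% at 10 µM, raw YFP signal under a set limit, fluorescence ratio 0.5 to 1.5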;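 note: 0% = enzyme with DMSO and 100% = no enzyme wells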
Target sequence (Q9P0U3 419-644 limits assumed): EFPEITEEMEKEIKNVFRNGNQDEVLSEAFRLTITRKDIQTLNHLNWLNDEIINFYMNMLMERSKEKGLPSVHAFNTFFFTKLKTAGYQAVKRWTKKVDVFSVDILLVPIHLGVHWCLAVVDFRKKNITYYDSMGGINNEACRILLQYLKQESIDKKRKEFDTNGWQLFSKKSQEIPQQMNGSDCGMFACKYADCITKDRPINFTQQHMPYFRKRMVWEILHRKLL
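Assay system – human recombinant His6-tagged SENP1 catalytic domain enzyme · Input – SENP1 enzyme, 20 pM final · Buffer or medium – Tris pH 8 buffer plus EDTA, NaCl, BME, BSA, NP40, catalase · Schedule – 50 min reaction at room temperature · Technique – FRET read of cyan and yellow fluorescence · Control set – no-enzyme wells low, DMSO-plus-enzyme wells high control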
UCH37 inh: inhibitors of human deubiquitinating enzyme UCH37; purified proteasome/UCH37, Ub-AMC cleavage fluorescence; inhibition, % (test concentration not listed); 330,000 tested, 0.33% active;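 active = mean inhibition over replicate wells above about 20%, limit read from the data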;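 note: 0% = compound-free wells with enzyme and 100% = wells lacking proteasome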
Target sequence (Q9Y5K5 whole entry, looked up): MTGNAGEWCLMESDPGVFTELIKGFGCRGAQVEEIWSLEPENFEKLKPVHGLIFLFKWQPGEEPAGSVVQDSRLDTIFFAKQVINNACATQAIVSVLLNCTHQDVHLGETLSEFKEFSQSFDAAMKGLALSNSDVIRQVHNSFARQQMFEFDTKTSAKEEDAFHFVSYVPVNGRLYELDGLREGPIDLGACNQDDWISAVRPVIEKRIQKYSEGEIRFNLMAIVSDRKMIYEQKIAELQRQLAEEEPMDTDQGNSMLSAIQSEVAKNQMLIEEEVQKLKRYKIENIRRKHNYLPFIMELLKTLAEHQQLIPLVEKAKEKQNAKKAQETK
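Material: human UCH37 enzyme supplied as purified proteasome complex / Amount: 0.15 nM proteasome as dispensed / Buffer or medium: pH 7.4 Tris-HCl (50 mM) with ovalbumin, ATP-MgCl2, DTT / Times: preincubation 30 min, reaction 25 min, room temperature / Technique: AMC fluorescence from Ub-AMC cleavage, excitation 355 nm, emission 460 nm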
SENP6 block: inhibitors of human SENP6 protease; Recombinant SENP6 catalytic domain, aminoluciferin luminescence; inhibition, % at 10 µM; 330,000 tested, 1.8% active; AID 2599;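 active = inhibition above about 50% at the single tested dose, limit read from the data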;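 note: plate controls were DMSO wells with enzyme for no effect and DMSO wells lacking enzyme for full effect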
SENP8 block-1: blocks the human protease SENP8. 330,000 tested, 1.2% active. Q96LD8. inhibition, % at 10 µM. purified SENP8, Z-RLRGG-aminoluciferin cleavage, luminescence; in the data active = inhibition above about 50%
SENP8 block-2: blocks human SENP8 cleavage of Nedd8 substrate; recombinant SENP8, Nedd8 substrate fluorescence; inhibition, % at 20 µM; Q96LD8; AID 602440; 360,000 tested, 0.64% active; in the data active = inhibition mostly above about 40%, no sharp cut-off; inactive = mostly below about 27%
SENP7 inh: blocks the human protease SENP7. Q9BQF6. recombinant SENP7, Z-RLRGG-aminoluciferin luminescence, 40 min. inhibition, % at 5 µM. 330,000 tested, 1.5% active;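 active = inhibition above about 50% at the single test dose, limit read from the data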;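 note: plate controls were DMSO with enzyme for no effect and no enzyme buffer wells for full effect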
Numbers without * were called inactive; i = inactive; nt = no result given. Shown are actives, neighbours in structure and some others; about 2.6% of the full set was active somewhere.

SMILES	SENP1 inh	UCH37 inh	SENP6 block	SENP8 block-1	SENP8 block-2	SENP7 inh
CCN(CC)CCNc1cc(C)nc2c1C(=O)C(=O)C=C2N1CCCCC1	4	3	31	13	56*	18
Cc1ccccc1/C=C/c1nc2ccccc2c(=O)[nH]1	3	-180	12	69*	-71	86*
CC(=O)c1cnc(Nc2ccccc2)s1	-1	5	6	1	-364	1
COc1cccc(C=NNC(=O)CCC(=O)Nc2ccc(Br)cc2)c1	nt	4	nt	nt	nt	nt
Cc1ccc(NC(=S)N=Nc2c(O)n(C)c3ccc(S(=O)(=O)N4CCOCC4)cc23)cc1	6	11	nt	nt	30*	nt
Cc1[nH]n(-c2ccccc2)c(=O)c1N=Nc1ccc2c(c1)OCO2	9	8	-6	3	46*	2
CC(=NNC(=O)c1nnn(-c2nonc2N)c1C)c1ccc(OCc2ccccc2)cc1	nt	-1	nt	nt	nt	nt
CCc1ccc2c(c1)c(N=NC1=NC(=O)CS1)c(O)n2CC	5	3	-32	-7	42*	0
O=C1C(Cl)=C(Nc2ccc(O)cc2)C(=O)c2ccccc21	1	6	26	11	41*	0
O=C1/C(=C/C=C/c2ccco2)SC(=S)N1c1ccc(O)cc1	6	5	-53	4	46*	9
CCOc1ccc2nc3cc(NCc4ccc(OC)cc4)ccc3c(N)c2c1	-25	-63	51*	37	-298	41
CC1(C)OC(c2ccccc2)=C/C(=C/C=C2C(=O)c3ccccc3C2=O)O1	95*	4	-15	8	59*	3
Cc1ccc2nc(N3C(=O)C(O)=C(C(=O)c4cc5ccccc5o4)C3c3cccs3)sc2c1 (centres undefined)	-39	nt	88*	68*	-85	78*
CC1=NC(C)(C)Cc2cc(C)c(C)cc21	-2	-1	-2	-4	9	-9
Cc1cccc(NC2=CC(=NS(=O)(=O)c3cccs3)c3ccccc3C2=O)c1	nt	50*	nt	nt	nt	nt
Cc1c(C=NNC(=O)c2csc3ccccc23)cnn1C	nt	2	nt	nt	nt	nt
O=C(NC(C(=O)NN=Cc1ccncc1)c1n[nH]c(=O)c2ccccc12)c1ccccc1 (centres undefined)	nt	0	nt	nt	nt	nt
COc1cc(C=Nn2c(-c3cc(C)[nH]n3)n[nH]c2=S)ccc1O	nt	6	nt	nt	nt	nt
CCCCCCCCCCCCCCCC[N+](C)(C)CCN(Cc1ccc(OC)cc1)c1ncccn1	2	27*	-67	-31	6	11
O=c1c(=Cc2cc([N+](=O)[O-])cc([N+](=O)[O-])c2O)sc2nc3ccccc3n12	nt	27*	nt	nt	nt	nt
O=C(NCCO)C(=O)NCC(c1cccs1)S(=O)(=O)c1ccc(F)cc1 (centres undefined)	2	nt	nt	nt	17	nt
CCCc1cc(C(=O)Nc2cccnc2)no1	-1	-1	-10	24	1	37
COc1ccc(CNC(=S)NN=Cc2ccncc2)cc1	nt	34*	nt	nt	nt	nt
C/C(C=NNC(=O)Cn1cncn1)=C/c1ccc(C(C)C)cc1	nt	23*	nt	nt	nt	nt
CCOc1ccc(NC(=O)Nc2cccc(C(=O)O)c2)cc1	0	nt	99*	97*	-5	99*
SMILES	SENP1 inh	UCH37 inh	SENP6 block	SENP8 block-1	SENP8 block-2	SENP7 inh
Cn1nc(-c2ccc(Cl)cc2)nc2c(=O)n(C)c(=O)nc1-2	nt	92*	98*	98*	nt	98*
N=c1sccn1CC(=O)Nc1cccc2ccccc12	0	20*	10	2	2	8
O=C(Nc1cccc(Cl)c1)c1ccc2c(=O)n3c(nc2c1)CCCCC3	-1	nt	84*	64*	-5	80*
O=C(O)c1ccc(NC2=C/C(=N/S(=O)(=O)c3cccs3)c3ccccc3C2=O)cc1	0	nt	nt	nt	98*	nt
Cc1cc(/C=C2/C(=O)N(C)C(=S)N2C)ccc1N1CCCC1	-23	2	15	-12	33	15
Cc1ccc(-c2cc(C(=O)NN=Cc3cnn(C)c3C)c3ccccc3n2)cc1C	nt	-17	nt	nt	nt	nt
COc1cc(C(=O)OCC(=O)NC2CCS(=O)(=O)C2)c([N+](=O)[O-])cc1OC (centres undefined)	4	4	-2	1	11	7
CC(=O)Nc1ccc(-c2csc(NN=C(C)c3ccccc3)n2)cc1	nt	1	nt	nt	nt	nt
O=C(CN1CCS(=O)(=O)CC1)NN=Cc1cccc(C(F)(F)F)c1	nt	3	nt	nt	nt	nt
Cc1cccc(N=Nc2c(C)[nH]n(C(N)=S)c2=O)c1C	nt	5	77*	65*	nt	39
Cc1cc(C(=O)NN=C2CC(=O)c3ccccc32)c(C)n1-c1ccccc1	nt	-2	nt	nt	nt	nt
Cc1[nH]n(-c2ccccc2)c(=O)c1N=Nc1ccccc1O	11	8	15	-6	40*	-9
CC(=O)N(N=C1C(=O)Nc2ccccc21)c1ccccc1	nt	3	nt	nt	nt	nt
c1ccc2c(c1)nnn1c3ccccc3nc21	nt	nt	96*	86*	nt	96*
COC1=C(N)C(=O)c2nc(-c3nc(C(=O)O)c(C)c(-c4ccc(OC)c(OC)c4O)c3N)ccc2C1=O	nt	82*	80*	82*	nt	67*
CCCC(=O)Nc1ccc(C(=O)Nc2cccc(OC)c2)cc1	1	5	13	31	7	41
O=[N+]([O-])c1ccc(N2CCOCC2)nc1	1	11	-6	6	17	8
O=C(O)c1ccc2c(c1)C(=O)/C(=C/c1ccccc1)C2=O	24	22*	22	3	11	0
Cn1cccc1/C=N/NC(=O)c1ccccn1	2	nt	31	8	-23	29
CN1CCN(S(=O)(=O)c2cc([N+](=O)[O-])ccc2NN=Cc2ccc(Cl)cc2)CC1	nt	-54	nt	nt	nt	nt
O=C(C[n+]1cccc2ccccc21)c1ccccc1	12	-6	5	-5	-30	-4
O=C(CN1C2=NCCCN2c2ccccc21)c1ccc(Br)s1	1	6	-6	-11	41*	0
COc1cccc(/C=C2\SC(=S)N(CCCC(=O)N3CCCCC3)C2=O)c1	0	5	29	2	26*	-5
Cc1ccccc1Nc1nc(-c2sc(NC(=O)c3ccccc3)nc2C)cs1	nt	nt	80*	61*	nt	61*
Cc1ccc(S(=O)(=O)N=C(CN2CCOCC2)N2CCCC2)cc1	nt	3	nt	nt	nt	nt
SMILES	SENP1 inh	UCH37 inh	SENP6 block	SENP8 block-1	SENP8 block-2	SENP7 inh
COc1cccc(Nc2ccc(N3CCCCC3)cc2)c1OC	90*	-3	7	3	-35	-11
COc1ccc(Br)cc1CNc1ccc(O)cc1	1	2	6	-6	61*	58*
CCCC(=Nc1ccc(N)cc1)C1=C(O)C(C(=O)OC)C(C)(C)CC1=O (centres undefined)	44*	7	14	6	80*	1
O=C(N/N=C/c1ccccc1[N+](=O)[O-])c1ccc2c(c1)OCCO2	-2	nt	71*	43	-42	46
Cc1cc(C)c2cc3c(N)c(C(=O)N4CCc5ccccc5C4)sc3nc2c1	7	-12	-4	2	-224	4
Cc1ccc(C(C)C)c(OCC(=O)NN=Cc2ccc(S(=O)(=O)O)o2)c1	nt	4	nt	nt	nt	nt
O=C1/C(=C/c2ccc(O)c([N+](=O)[O-])c2)SC(=S)N1Cc1ccccc1	38*	nt	95*	92*	41*	30
